{"source": "ChEMBL document CHEMBL4229410", "about": "“Facile construction of fused benzimidazole-isoquinolinones that induce cell-cycle arrest and apoptosis in colorectal cancer cells” (Bioorg Med Chem, 2018)", "key": {"[1]": {"test_system": "HT-29", "assay": "Induction of apoptosis in human HT-29 cells assessed as increase in apoptotic bodies after 48 hrs by Hoechst 33342 staining based fluorescence microscopic analysis", "assay_type": "functional, cell-based", "outline": "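HT29 cells in 24-well plates were treated at 0, 25, 50 or 75 μM for 48 h and fixed 20 min in 4% paraformaldehyde. After Hoechst 33342 staining for 15 min at 37 °C, apoptotic bodies and chromatin condensation were scored by fluorescence microscopy.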"}, "[2]": {"target": "Testis-specific serine/threonine-protein kinase 1 (Homo sapiens) (UniProt Q9BXA7)", "sequence (Q9BXA7 whole entry, the tested form may be a part)": "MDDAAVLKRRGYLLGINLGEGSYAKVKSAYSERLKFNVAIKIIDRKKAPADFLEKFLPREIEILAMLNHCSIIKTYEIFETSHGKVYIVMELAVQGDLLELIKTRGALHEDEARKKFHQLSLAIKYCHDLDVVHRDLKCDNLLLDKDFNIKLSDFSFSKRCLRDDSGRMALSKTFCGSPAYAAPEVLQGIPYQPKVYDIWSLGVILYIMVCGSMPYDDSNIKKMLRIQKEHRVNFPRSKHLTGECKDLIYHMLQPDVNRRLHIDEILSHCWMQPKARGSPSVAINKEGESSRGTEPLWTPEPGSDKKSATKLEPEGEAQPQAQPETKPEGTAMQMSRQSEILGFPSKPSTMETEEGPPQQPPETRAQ", "assay": "Inhibition of full length human TSSK1B (M1 to Q367 residues) expressed in bacterial expression system assessed as residual activity at 5 uM by KINOMEscan assay relative to control"}, "[3]": {"test_system": "SW-620", "assay": "Cell cycle arrest in human SW620 cells assessed as accumulation at G2-phase at 50 uM after 48 hrs by propidium iodide staining based flow cytometry (reference value: 14.08%)", "assay_type": "functional"}, "[4]": {"test_system": "Mast/stem cell growth factor receptor Kit (Homo sapiens), P10721 [V559D,T670I]", "sequence (P10721 whole entry V559D/T670I, the tested form may be a part)": "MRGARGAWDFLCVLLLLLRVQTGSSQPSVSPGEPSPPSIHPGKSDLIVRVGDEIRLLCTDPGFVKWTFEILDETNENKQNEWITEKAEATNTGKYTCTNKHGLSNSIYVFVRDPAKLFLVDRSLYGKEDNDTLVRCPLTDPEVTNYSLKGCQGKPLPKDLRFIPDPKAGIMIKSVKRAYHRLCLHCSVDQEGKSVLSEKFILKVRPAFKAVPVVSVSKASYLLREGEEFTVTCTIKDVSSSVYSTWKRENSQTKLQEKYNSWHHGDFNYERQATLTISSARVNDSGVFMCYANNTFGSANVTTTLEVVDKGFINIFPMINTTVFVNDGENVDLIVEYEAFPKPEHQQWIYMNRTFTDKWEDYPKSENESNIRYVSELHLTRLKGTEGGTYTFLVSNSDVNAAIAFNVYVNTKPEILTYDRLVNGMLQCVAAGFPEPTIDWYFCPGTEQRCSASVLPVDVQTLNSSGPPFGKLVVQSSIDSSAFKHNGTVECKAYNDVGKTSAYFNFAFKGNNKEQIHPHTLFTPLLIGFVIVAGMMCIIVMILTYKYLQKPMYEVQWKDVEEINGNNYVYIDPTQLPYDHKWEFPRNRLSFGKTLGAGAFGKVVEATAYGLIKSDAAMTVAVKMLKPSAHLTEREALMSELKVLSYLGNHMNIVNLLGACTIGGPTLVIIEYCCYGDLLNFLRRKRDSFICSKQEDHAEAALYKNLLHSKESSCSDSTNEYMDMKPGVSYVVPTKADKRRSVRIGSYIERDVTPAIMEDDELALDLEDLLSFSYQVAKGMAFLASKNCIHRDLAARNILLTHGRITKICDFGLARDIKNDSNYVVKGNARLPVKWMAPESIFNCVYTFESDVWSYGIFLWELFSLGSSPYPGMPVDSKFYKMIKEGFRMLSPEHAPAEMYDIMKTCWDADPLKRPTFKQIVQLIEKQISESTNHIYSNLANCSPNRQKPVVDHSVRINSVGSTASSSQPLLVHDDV", "assay": "Inhibition of human KIT (I571 to D952 residues) V559D/T670I double mutant expressed in bacterial expression system assessed as residual activity at 5 uM by KINOMEscan assay relative to control"}, "[5]": {"target": "3-phosphoinositide-dependent protein kinase 1 (Homo sapiens) (UniProt O15530)", "assay": "Inhibition of full length human PDPK1 (M1 to Q556 residues) expressed in bacterial expression system assessed as residual activity at 5 uM by KINOMEscan assay relative to control"}, "[6]": {"test_system": "HT-29", "assay": "Cell cycle arrest in human HT-29 cells assessed as accumulation at G2-phase at 50 uM after 48 hrs by propidium iodide staining based flow cytometry (reference value: 15.45%)", "assay_type": "functional"}, "[7]": {"target": "Receptor tyrosine-protein kinase erbB-4 (Homo sapiens, UniProt Q15303)", "assay": "Inhibition of human ERBB4 (L690 to K994 residues) expressed in bacterial expression system assessed as residual activity at 5 uM by KINOMEscan assay relative to control"}, "[8]": {"target": "cAMP-dependent protein kinase catalytic subunit alpha (Homo sapiens, UniProt P17612)", "assay": "Inhibition of human PKACalpha (G10 to F351 residues) expressed in bacterial expression system assessed as residual activity at 5 uM by KINOMEscan assay relative to control"}, "[9]": {"test_system": "HT-29", "assay": "Down regulation of CDK1 expression in human HT-29 cells after 48 hrs by Western blot analysis", "assay_type": "functional, cell-based", "outline": "(§1)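 HT29 or SW620 cells were treated at 0, 25, 50 and 75 μM for 48 h and lysed in RIPA with protease and phosphatase inhibitors. Protein was quantified by BCA. 50 μg lysate was run on 8–15% SDS-PAGE and transferred to PVDF. Blocking was 5% BSA/TBST for 2 h; primary antibodies were applied overnight at 4 °C, then HRP secondary 1 h at room temperature.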"}, "[10]": {"test_system": "SW-620", "assay": "Effect on total AKT expression in human SW620 cells up to 75 uM after 48 hrs by Western blot analysis", "assay_type": "ADME, cell-based", "conditions": "sw-620, 48 h", "outline": "as §1"}, "[11]": {"target": "T1, MAP/microtubule affinity-regulating kinase 3 (Homo sapiens, UniProt P27448)", "assay": "Binding affinity to full length human MARK3 (M1 to L729 residues) expressed in bacterial expression system by KINOMEscan assay"}, "[12]": {"target": "MAP kinase-interacting serine/threonine-protein kinase 2 (Homo sapiens, UniProt Q9HBH9)", "sequence (Q9HBH9 whole entry, looked up, the tested form may be a part)": "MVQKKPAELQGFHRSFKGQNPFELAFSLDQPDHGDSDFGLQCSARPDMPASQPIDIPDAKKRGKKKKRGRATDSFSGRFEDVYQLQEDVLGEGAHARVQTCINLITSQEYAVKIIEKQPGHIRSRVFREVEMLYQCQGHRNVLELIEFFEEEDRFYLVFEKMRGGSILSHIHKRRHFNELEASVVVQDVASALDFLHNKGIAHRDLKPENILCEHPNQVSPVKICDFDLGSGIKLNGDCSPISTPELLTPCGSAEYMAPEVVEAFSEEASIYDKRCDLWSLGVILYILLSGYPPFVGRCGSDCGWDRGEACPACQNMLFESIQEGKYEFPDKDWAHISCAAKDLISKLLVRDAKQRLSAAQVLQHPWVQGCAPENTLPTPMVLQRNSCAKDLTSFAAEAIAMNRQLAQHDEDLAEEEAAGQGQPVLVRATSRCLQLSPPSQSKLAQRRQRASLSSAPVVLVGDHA", "assay": "Inhibition of human MKNK2 (G63 to S388 residues) expressed in mammalian expression system assessed as residual activity at 5 uM by KINOMEscan assay relative to control"}, "[13]": {"test_system": "SW-620", "assay": "Cell cycle arrest in human SW620 cells assessed as accumulation at G1-phase at 25 uM after 48 hrs by propidium iodide staining based flow cytometry (reference value: 40.56%)", "assay_type": "functional"}, "[14]": {"test_system": "HT-29", "assay": "Induction of apoptosis in human HT-29 cells assessed as early apoptotic cells at 75 uM after 48 hrs by Annexin-V-FITC/propidium iodide staining based flow cytometry (reference value: 1%)", "assay_type": "functional"}, "[15]": {"target": "T1, MAP/microtubule affinity-regulating kinase 3", "assay": "Inhibition of full length human MARK3 (M1 to L729 residues) expressed in bacterial expression system assessed as residual activity at 5 uM by KINOMEscan assay relative to control"}, "[16]": {"target": "Tyrosine-protein kinase JAK2 (Homo sapiens, UniProt O60674)", "assay": "Inhibition of human JAK2 JH1 catalytic domain (A829 to G1132 residues) expressed in mammalian expression system assessed as residual activity at 5 uM by KINOMEscan assay relative to control"}, "[17]": {"target": "Aurora kinase A (Homo sapiens, UniProt O14965)", "sequence (O14965 whole entry, the tested form may be a part)": "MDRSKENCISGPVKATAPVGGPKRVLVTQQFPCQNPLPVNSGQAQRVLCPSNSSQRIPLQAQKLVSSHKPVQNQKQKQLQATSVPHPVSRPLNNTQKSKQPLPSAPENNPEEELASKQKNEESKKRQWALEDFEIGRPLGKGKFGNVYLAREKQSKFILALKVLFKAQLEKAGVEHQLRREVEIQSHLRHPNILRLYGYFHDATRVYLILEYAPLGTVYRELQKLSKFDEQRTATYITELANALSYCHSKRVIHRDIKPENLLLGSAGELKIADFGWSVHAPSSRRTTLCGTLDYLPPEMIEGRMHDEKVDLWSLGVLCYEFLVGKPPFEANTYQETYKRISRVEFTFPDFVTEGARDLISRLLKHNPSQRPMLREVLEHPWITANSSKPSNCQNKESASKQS", "assay": "Binding affinity to human AURKA (E122 to K401 residues) expressed in mammalian expression system by KINOMEscan assay"}, "[18]": {"test_system": "HT-29", "assay": "Induction of apoptosis in human HT-29 cells assessed as necrotic cells at 75 uM after 48 hrs by Annexin-V-FITC/propidium iodide staining based flow cytometry (reference value: 1.6%)", "assay_type": "functional"}, "[19]": {"target": "Cyclin-dependent kinase 9 (Homo sapiens, UniProt P50750)", "sequence (P50750 whole entry, the tested form may be a part)": "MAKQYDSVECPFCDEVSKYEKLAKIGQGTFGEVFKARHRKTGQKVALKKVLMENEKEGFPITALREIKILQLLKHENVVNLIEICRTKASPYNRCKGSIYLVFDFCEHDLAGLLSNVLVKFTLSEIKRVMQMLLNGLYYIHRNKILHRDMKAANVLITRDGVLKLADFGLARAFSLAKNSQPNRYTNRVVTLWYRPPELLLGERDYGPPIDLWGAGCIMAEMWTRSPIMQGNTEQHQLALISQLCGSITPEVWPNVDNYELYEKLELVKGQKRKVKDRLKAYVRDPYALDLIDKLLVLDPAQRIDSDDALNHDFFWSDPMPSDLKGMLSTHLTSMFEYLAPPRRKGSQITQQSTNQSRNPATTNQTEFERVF", "assay": "Inhibition of full length human CDK9 (M1 to F372 residues) expressed in bacterial expression system assessed as residual activity at 5 uM by KINOMEscan assay relative to control"}, "[20]": {"target": "Insulin receptor (Homo sapiens, UniProt P06213)", "assay": "Inhibition of human INSR (P997 to E1318 residues) expressed in mammalian expression system assessed as residual activity at 5 uM by KINOMEscan assay relative to control"}, "[21]": {"target": "Tyrosine-protein kinase ZAP-70 (Homo sapiens) (UniProt P43403)", "assay": "Inhibition of human ZAP70 (D20 to G299 residues) expressed in mammalian expression system assessed as residual activity at 5 uM by KINOMEscan assay relative to control"}, "[22]": {"target": "Cyclin-dependent kinase 19 (Homo sapiens, UniProt Q9BWU1)", "sequence (Q9BWU1 whole entry, the tested form may be a part)": "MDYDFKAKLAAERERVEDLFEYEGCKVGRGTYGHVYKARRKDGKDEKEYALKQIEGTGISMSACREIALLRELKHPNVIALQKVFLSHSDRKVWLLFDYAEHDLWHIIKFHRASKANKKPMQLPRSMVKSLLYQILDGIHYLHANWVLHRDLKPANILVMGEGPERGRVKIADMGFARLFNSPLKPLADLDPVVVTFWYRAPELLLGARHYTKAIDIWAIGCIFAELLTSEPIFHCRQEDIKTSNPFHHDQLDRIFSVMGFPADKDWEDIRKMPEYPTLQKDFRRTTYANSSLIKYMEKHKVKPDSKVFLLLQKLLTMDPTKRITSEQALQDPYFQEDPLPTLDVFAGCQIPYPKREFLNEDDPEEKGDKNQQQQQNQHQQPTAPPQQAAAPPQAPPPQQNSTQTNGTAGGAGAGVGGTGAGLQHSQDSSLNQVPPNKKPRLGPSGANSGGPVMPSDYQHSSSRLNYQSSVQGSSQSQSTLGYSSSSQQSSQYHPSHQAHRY", "assay": "Binding affinity to human CDK11 (M1 to N360 residues) expressed in bacterial expression system by KINOMEscan assay"}, "[23]": {"test_system": "Tyrosine-protein kinase ABL1 (Homo sapiens), P00519 [T315I]", "assay": "Inhibition of human phosphorylated ABL1 T315I mutant (S229 to K512 residues) expressed in mammalian expression system assessed as residual activity at 5 uM by KINOMEscan assay relative to control"}, "[24]": {"target": "Serine/threonine-protein kinase PLK4 (Homo sapiens, UniProt O00444)", "sequence (O00444 whole entry, the tested form may be a part)": "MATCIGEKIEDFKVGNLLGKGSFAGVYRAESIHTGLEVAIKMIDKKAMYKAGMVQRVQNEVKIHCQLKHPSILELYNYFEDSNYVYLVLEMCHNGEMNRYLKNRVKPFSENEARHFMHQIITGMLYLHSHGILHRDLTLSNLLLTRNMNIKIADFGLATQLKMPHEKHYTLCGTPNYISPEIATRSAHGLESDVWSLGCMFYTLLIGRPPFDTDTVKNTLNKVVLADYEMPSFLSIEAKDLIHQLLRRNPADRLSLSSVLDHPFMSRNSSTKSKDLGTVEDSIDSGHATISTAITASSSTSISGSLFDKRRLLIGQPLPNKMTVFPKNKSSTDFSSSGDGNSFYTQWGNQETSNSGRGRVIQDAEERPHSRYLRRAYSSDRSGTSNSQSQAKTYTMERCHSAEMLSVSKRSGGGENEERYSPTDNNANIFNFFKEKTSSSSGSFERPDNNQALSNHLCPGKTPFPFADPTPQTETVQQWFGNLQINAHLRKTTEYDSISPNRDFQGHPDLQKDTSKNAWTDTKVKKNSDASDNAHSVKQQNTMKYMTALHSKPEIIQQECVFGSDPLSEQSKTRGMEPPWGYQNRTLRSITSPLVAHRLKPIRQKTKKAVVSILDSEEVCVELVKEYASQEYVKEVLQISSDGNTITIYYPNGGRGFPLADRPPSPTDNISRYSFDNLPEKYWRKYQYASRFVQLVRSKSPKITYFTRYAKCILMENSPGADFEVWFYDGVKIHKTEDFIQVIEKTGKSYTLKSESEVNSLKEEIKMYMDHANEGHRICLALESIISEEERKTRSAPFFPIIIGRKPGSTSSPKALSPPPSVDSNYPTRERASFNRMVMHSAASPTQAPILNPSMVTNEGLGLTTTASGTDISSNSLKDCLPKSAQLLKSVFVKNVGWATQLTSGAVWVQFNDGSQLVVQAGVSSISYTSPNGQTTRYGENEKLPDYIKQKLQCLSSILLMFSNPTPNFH", "assay": "Binding affinity to partial length human PLK4 (M1 to S273 residues) expressed in mammalian expression system by KINOMEscan assay"}, "[25]": {"target": "Serine/threonine-protein kinase PAK 4 (Homo sapiens, UniProt O96013)", "sequence (O96013 whole entry, looked up, the tested form may be a part)": "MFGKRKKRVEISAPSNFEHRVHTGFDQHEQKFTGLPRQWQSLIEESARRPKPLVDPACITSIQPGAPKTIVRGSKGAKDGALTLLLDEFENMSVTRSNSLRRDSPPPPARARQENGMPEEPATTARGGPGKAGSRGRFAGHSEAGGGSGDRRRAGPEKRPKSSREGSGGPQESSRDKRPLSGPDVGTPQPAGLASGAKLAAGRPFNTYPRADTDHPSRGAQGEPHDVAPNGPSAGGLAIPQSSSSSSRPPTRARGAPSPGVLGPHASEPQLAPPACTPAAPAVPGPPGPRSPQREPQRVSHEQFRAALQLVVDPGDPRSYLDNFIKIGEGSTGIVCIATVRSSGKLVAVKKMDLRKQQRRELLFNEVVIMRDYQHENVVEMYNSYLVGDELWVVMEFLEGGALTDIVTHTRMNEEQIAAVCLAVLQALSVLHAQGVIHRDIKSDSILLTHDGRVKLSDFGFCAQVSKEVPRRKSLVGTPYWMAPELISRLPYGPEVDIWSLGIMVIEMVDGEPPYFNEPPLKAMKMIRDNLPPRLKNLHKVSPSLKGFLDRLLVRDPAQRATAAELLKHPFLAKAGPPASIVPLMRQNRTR", "assay": "Inhibition of partial length human PAK4 (Q144 to R438 residues) expressed in bacterial expression system assessed as residual activity at 5 uM by KINOMEscan assay relative to control"}, "[26]": {"target": "Serine/threonine-protein kinase DCLK1 (Homo sapiens) (UniProt O15075)", "assay": "Inhibition of partial length human DCAMKL1 (L270 to A662 residues) expressed in mammalian expression system assessed as residual activity at 5 uM by KINOMEscan assay relative to control"}}, "data": [{"smiles": "CC(C)CN(C(=O)c1cccnc1)c1c2ccccc2c(=O)n2c1[nH]c1ccccc12", "values": [{"measurement": "Activity", "setting": "[1]", "value": "Dose-dependent effect"}, {"measurement": "Activity", "setting": "[2]", "value": 92, "unit": "%"}, {"measurement": "Activity", "setting": "[3]", "value": 21.52, "unit": "%"}, {"measurement": "Activity", "setting": "[4]", "value": 98, "unit": "%"}, {"measurement": "Activity", "setting": "[5]", "value": 93, "unit": "%"}, {"measurement": "Activity", "setting": "[6]", "value": 18.12, "unit": "%"}, {"measurement": "Activity", "setting": "[7]", "value": 98, "unit": "%"}, {"measurement": "Activity", "setting": "[8]", "value": 88, "unit": "%"}, {"measurement": "Activity", "setting": "[9]", "value": "Dose-dependent effect"}, {"measurement": "Activity", "setting": "[10]", "value": "Non-Toxic"}, {"measurement": "Kd", "setting": "[11]", "value": "≥ 5", "unit": "µM"}, {"measurement": "Activity", "setting": "[12]", "value": 92, "unit": "%"}, {"measurement": "Activity", "setting": "[13]", "value": 39.26, "unit": "%"}, {"measurement": "Activity", "setting": "[14]", "value": 0.3, "unit": "%"}, {"measurement": "Activity", "setting": "[15]", "value": 94, "unit": "%"}, {"measurement": "Activity", "setting": "[16]", "value": 88, "unit": "%"}, {"measurement": "Kd", "setting": "[17]", "value": "≥ 5", "unit": "µM"}, {"measurement": "Activity", "setting": "[18]", "value": 18.8, "unit": "%"}, {"measurement": "Activity", "setting": "[19]", "value": 87, "unit": "%"}, {"measurement": "Activity", "setting": "[20]", "value": 100, "unit": "%"}, {"measurement": "Activity", "setting": "[21]", "value": 89, "unit": "%"}, {"measurement": "Kd", "setting": "[22]", "value": "≥ 5", "unit": "µM"}, {"measurement": "Activity", "setting": "[23]", "value": 90, "unit": "%"}, {"measurement": "Kd", "setting": "[24]", "value": "≥ 5", "unit": "µM"}, {"measurement": "Activity", "setting": "[25]", "value": 82, "unit": "%"}, {"measurement": "Activity", "setting": "[26]", "value": 74, "unit": "%"}]}]}
